# TRPC4 PAM = positive allosteric modulators of TRPC4, primary screen, cell-based, mouse TRPC4beta, HEK293 mu-opioid, Fluo-4 calcium | Short transient receptor potential channel 4 (Mus musculus), Q9QUQ5 | AID 2227, 2009 | actives 0.42% (n = 310,000) | DAMGO EC20, Fluo-4 Ca2+ flux; hits give high values | B-score at 10 µM;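 active = B-score of calcium response area above 5 SD of library B-scores, with initial fluorescence ratio within 5 SD of library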
# TRPC6 inh = mouse TRPC6 channel inhibitors, primary screen, cell-based, HEK293, membrane potential dye. Short transient receptor potential channel 6 (Mus musculus), Q61143. ACh-evoked depolarization; hits give low values. B-score at 10 µM. actives 1.1% (n = 310,000);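 active = B-score under library mean minus 3 SD, initial fluorescence not abnormally high, positive integrated signal ratio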;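 also: B-score derived from integrated fluorescence ratio over the kinetic read; more negative B-score means stronger inhibition of depolarization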
# Target sequence (Q61143 whole entry, looked up): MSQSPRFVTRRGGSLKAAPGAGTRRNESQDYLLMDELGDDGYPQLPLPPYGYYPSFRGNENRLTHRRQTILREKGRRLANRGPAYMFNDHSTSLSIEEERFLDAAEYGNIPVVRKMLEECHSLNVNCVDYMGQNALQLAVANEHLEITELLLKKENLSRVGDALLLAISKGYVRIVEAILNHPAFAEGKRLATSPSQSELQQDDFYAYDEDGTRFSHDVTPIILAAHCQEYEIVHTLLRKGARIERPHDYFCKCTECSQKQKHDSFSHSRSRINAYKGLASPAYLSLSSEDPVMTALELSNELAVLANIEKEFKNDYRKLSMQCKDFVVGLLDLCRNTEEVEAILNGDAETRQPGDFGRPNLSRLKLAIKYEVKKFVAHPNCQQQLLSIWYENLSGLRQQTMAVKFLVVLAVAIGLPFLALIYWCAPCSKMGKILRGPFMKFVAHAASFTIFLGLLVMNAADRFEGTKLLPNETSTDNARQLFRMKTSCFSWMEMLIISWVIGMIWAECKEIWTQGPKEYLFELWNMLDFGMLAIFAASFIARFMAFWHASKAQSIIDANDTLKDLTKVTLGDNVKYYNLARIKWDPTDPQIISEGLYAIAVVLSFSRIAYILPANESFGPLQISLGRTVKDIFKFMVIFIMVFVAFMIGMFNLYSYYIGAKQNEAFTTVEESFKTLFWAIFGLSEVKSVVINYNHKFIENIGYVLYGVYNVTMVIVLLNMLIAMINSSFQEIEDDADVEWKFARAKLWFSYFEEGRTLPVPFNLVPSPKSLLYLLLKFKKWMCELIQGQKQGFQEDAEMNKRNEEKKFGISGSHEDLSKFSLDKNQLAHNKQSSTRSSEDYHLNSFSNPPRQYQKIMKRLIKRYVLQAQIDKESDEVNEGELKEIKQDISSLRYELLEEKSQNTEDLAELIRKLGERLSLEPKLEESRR
# TRPC4 block = inhibitors of mouse TRPC4 channel, primary screen, Fluo4 calcium, HEK293 TRPC4beta/mu-opioid cells. actives 0.39% (n = 300,000). B-score at 10 µM. DAMGO-evoked Fluo4 calcium flux; hits give low values. AID 2247, 2010. Short transient receptor potential channel 4 (Mus musculus), Q9QUQ5;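 active = B-score over 3 SD under the library average, no early fluorescence shift, positive overall ratio signal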
#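 Assay system – HEK293 line stably carrying TRPC4beta and mu-opioid receptor · Doses – single dose · Detection – Fluo4 calcium-dye fluorescence, kinetic read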
# TRPC4 agonist = activators of mouse TRPC4 channel, primary screen, Fluo4 calcium, HEK293 TRPC4beta/mu-opioid cells; actives 0.49% (n = 310,000); AID 2237, 2010; Fluo4 calcium fluorescence; hits give high values; B-score at 10 µM; Short transient receptor potential channel 4 (Mus musculus), Q9QUQ5;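 active = B-score above 5 SD of library B-scores, and initial fluorescence ratio not above library mean plus 5 SD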;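 also: positive B-score marks a calcium rise read as TRPC4 activation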
#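 Technique: kinetic Fluo4 calcium fluorescence; Test system: TRPC4beta and mu-opioid receptor HEK293 stable cells; Measure: B-scored integrated calcium fluorescence ratio; Benchmarks: low control buffer alone, high control maximal DAMGO; Schedule: 45 min room-temperature Fluo4 loading, 110 s read.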
# TRPC6 activator = mouse TRPC6 channel activators, primary screen, cell-based, HEK293, membrane potential dye. Short transient receptor potential channel 6 (Mus musculus), Q61143. HEK293-TRPC6 membrane potential dye fluorescence; hits give high values. B-score at 10 µM. actives 0.13% (n = 310,000);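 active = B-score of the integrated fluorescence ratio above library mean plus 3 SD, and starting fluorescence ratio within library mean plus 5 SD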;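 also: higher score means more depolarization so channel activation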
# TRPC4 spec 2 = second selectivity test of TRPC6 inhibitors: effect on mouse TRPC4 | shares compounds with TRPC6 inh | HEK293 TRPC4/MOR, membrane potential dye fluorescence; channel activated by saturating DAMGO dose | inhibition, % at 10 µM | actives 42% (n = 920);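 active = compounds whose fluorescence signal differed from control wells by over 3 SD, either direction, in both duplicate plates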
# TRPC4 spec = mouse TRPC4 modulation by TRPC6 hits, confirmation, selectivity assay for TRPC6 inhibitor project, cell-based, HEK293 TRPC4/mu-opioid, membrane potential dye; shares compounds with TRPC6 inh; membrane potential fluorescence; activity change, negative = inhibition, % at 10 µM; actives 61% (n = 920); AID 2777, 2010;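 active = rise or fall in signal beyond 3 SD of buffer-only wells in both replicate plates, either sign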;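 also: integrated kinetic ratio of fluorescence range over baseline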
# HEK293 MPD ctr 2-1 = nonspecific membrane potential effects, parental HEK293, confirmation, counter-screen for TRPC6 inhibitor project, cell-based, second counter screen; actives 31% (n = 920); parental HEK293 membrane potential dye fluorescence; maximal acetylcholine challenge after compound addition; shares compounds with TRPC6 inh; signal change vs control, % at 10 µM;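 active = membrane potential signal moving either way by over 3 SD of the maximum-effect control, in both duplicate plates, meaning non-specific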
# HEK293 MPD ctr-1 = membrane potential modulation in parental HEK293, confirmation, counter-screen for TRPC6 inhibitor project, cell-based. parental HEK293 membrane potential dye fluorescence. actives 60% (n = 920). shares compounds with TRPC6 inh. membrane potential signal change, % at 10 µM;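 active = membrane potential signal shifting up or down by more than 3 SD of buffer-only wells, on both duplicate plates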
# HEK293 MPD ctr-2 = parental HEK293 membrane potential modulation, confirmation, counter-screen for TRPC6 modulator project, cell-based; shares compounds with TRPC6 inh; membrane potential dye fluorescence; membrane potential signal change, % at 10 µM; actives 51% (n = 2,400); AID 488924, 2010;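 active = membrane potential signal moves up or down beyond 5 SD from buffer-only wells, on both duplicate plates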
# HEK293 MPD ctr 2-2 = parental HEK293 nonspecific activity of TRPC6 modulators, second screen. shares compounds with TRPC6 inh. AID 488926. membrane potential dye fluorescence; after compound, maximal acetylcholine stimulation. actives 14% (n = 2,400). inhibition, % at 10 µM;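 active = membrane potential signal drops by more than 5 SD from the mean control signal, in both duplicate plates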
# TRPC4/MOR mod = TRPC4 modulation by TRPC6 hit compounds, confirmation, selectivity assay for TRPC6 modulator project, cell-based, HEK293 TRPC4/mu-opioid, membrane potential dye, mouse. shares compounds with TRPC6 inh. membrane potential fluorescence. percent change from control (negative = decrease, positive = increase), % at 10 µM. actives 69% (n = 2,400);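 active = membrane potential signal moved up or down beyond 5 SD of buffer control wells, in both duplicate plates, actives on both sides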
# TRPC4/MOR inh 2 = second check of whether TRPC6 modulators also affect mouse TRPC4; shares compounds with TRPC6 inh; HEK293 TRPC4/mu-opioid, membrane potential dye fluorescence; stimulated with maximal-effect DAMGO; inhibition, % at 10 µM; actives 55% (n = 2,400); AID 488928;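 active = drop in membrane potential signal beyond 5 SD of the control wells in both duplicate plates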;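 also: TRPC4 counter screen for TRPC6 hits run under conditions tuned for TRPC6 not TRPC4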
# TRPC6 block conf = mouse TRPC6 channel inhibitors, confirmation, HEK293 cells, membrane potential dye, duplicate; inhibition, % at 10 µM; shares compounds with TRPC6 inh; AID 488960, 2010; actives 43% (n = 3,300); ACh-evoked depolarization;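 active = fluorescence ratio falls more than 5 SD below the full-stimulation control mean, in both duplicate runs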;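 also: integrated fluorescence ratio of peak minus minimum over baseline after agonist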
# TRPC6 act conf = mouse TRPC6 channel activators, confirmation, HEK293 cells, membrane potential dye, duplicate; shares compounds with TRPC6 inh; HEK293-TRPC6 membrane potential dye fluorescence, FDSS; activation, % at 10 µM; actives 11% (n = 2,800);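 active = ratio signal rise beyond 5 SD above unstimulated control wells' mean, seen in both duplicate runs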
# A number is an active result; – = inactive; · = no result shown. Compounds with a hit are over-represented: about 2.3% of the library has one in this group of screens.
SMILES,TRPC4 PAM,TRPC6 inh,TRPC4 block,TRPC4 agonist,TRPC6 activator,HEK293 MPD ctr-2,HEK293 MPD ctr 2-2,TRPC4/MOR mod,TRPC4/MOR inh 2,TRPC6 block conf,TRPC6 act conf,others
COC(=O)c1c(NC(=O)COC(=O)Cn2cnc3ccccc32)sc2c1CCCC2,–,–,–,–,–,·,·,·,·,·,·,
CCCCn1c(CN2CCN(c3cccc(Cl)c3)CC2)nc2c1c(=O)n(C)c(=O)n2C,–,–,–,–,–,·,·,·,·,·,·,
Cc1ccccc1-n1c(SCC(=O)c2cc(C)n(C)c2C)nnc1-c1ccncc1,–,–,–,–,–,·,·,·,·,·,·,
COc1ccc(NC(=O)CN(C)C(=O)c2cc(CN3C(=O)c4ccccc4C3=O)ccc2OC)cc1,–,–,–,–,–,·,·,·,·,·,·,
NCc1cc2c3c(c1)CCCN3CCC2,–,-5.7,–,–,–,–,–,–,–,–,–,
CSc1cccc(N2C(=O)C3CCCN3C2=S)c1 (stereo not given),–,–,–,–,–,·,·,·,·,·,·,
CCC(C)NC(=O)C(CCSC)NC(=O)c1ccccc1 (stereo not given),–,–,–,–,–,·,·,·,·,·,·,
COc1ccc(-c2c(NC(=O)c3ccco3)n(-c3ccccc3)nc(C)c2=O)cc1,–,–,–,–,–,·,·,·,·,·,·,
Cn1ccnc1C1CCCCN1Cc1nc(Cc2ccccc2F)no1 (stereo not given),–,-5.55,–,–,–,–,–,–,–,67.0%,–,
COc1ccc(NC(=S)N(CCCN2CCN(C)CC2)Cc2cccs2)cc1,–,–,–,–,–,·,·,·,·,·,·,
CSc1cccc(NC(=S)N(CCCN2CCCC(C)C2)Cc2cccs2)c1 (stereo not given),–,-8.1,–,–,–,·,·,·,·,56%,–,TRPC4 spec 2=48%;TRPC4 spec=2.2%;HEK293 MPD ctr 2-1=–;HEK293 MPD ctr-1=3.1%
CCSc1ccccc1C(=O)Nc1ccc(S(=O)(=O)NC(C)=O)cc1,–,–,–,–,–,·,·,·,·,·,·,
CC(=O)Nc1ccc(S(=O)(=O)N2CCCN(S(=O)(=O)c3ccc(C)cc3)CC2)cc1,–,-7.4,–,–,–,·,·,·,·,–,–,TRPC4 spec 2=–;TRPC4 spec=–;HEK293 MPD ctr 2-1=–;HEK293 MPD ctr-1=–
CN(C)CCCn1c(NC(=O)C2CCCCC2)nc2ccccc21,–,–,–,–,–,·,·,·,·,·,·,
CCN1CCN(c2cc(C)c3cc(NC(=O)c4ccncc4)ccc3n2)CC1,–,-5.48,–,–,–,-100.5%,–,–,–,–,–,
CC(C)c1ccc(/C=C/C(=O)NC2CCCCC2)cc1,–,–,–,–,–,·,·,·,·,·,·,
CCC[n+]1c2ccccc2cc2ccccc21,–,-11.9,–,–,–,-175.5%,84.5%,-91.0%,65.5%,67.5%,–,
CCN1CCc2c(OCc3ccccc3)cccc2C1=O,–,-5.6,–,–,–,126%,–,21%,–,–,·,
O=c1c2ccccc2[nH]c(=S)n1CCN1CCCC1,–,–,–,–,–,·,·,·,·,·,·,
c1ccc(CNc2nc(-c3ccccn3)nc3ccccc23)cc1,–,-7,–,–,–,-208%,–,-40%,62%,40%,–,
CC(=O)c1c(C)n(-c2ccccc2)c2ccc(OCC(O)CN3CCOCC3)cc12 (stereo not given),–,–,–,–,–,·,·,·,·,·,·,
COc1ccccc1CN1CC(C(=O)NCc2ncccc2C)CCC1=O (stereo not given),–,–,–,–,–,·,·,·,·,·,·,
Oc1ccccc1Oc1ncc(Br)c(N2CCOCC2)n1,–,-7.2,–,–,–,·,·,·,·,–,–,TRPC4 spec 2=–;TRPC4 spec=–;HEK293 MPD ctr 2-1=–;HEK293 MPD ctr-1=–
COc1ccc(C2C3=C(CC(C)(C)CC3=O)Oc3ncn(Cc4ccccc4)c(=N)c32)cc1 (stereo not given),–,-5.4,–,–,–,146%,–,22%,69%,54%,·,
O=C(CCNC(=O)c1ccccc1Cl)Nc1nccs1,–,–,–,–,–,·,·,·,·,·,·,
Nc1c2c(nc3ccccc13)CSCC2,–,-7.2,–,–,–,·,·,·,·,55%,–,TRPC4 spec 2=13%;TRPC4 spec=-30%;HEK293 MPD ctr 2-1=–;HEK293 MPD ctr-1=-482%
COC(=O)[C@@H]1C[C@@]2(O)[C@H](O)[C@H](O)[C@H](O)C[C@H]2N1Cc1ccc(-c2ccccc2)cc1,–,–,–,–,–,·,·,·,·,·,·,

# From PubChem
